Results pooled from the literature.
Each line is one published result; the experiments were not run side by side.
Target: Activin receptor type-2A (ACVR2A, Homo sapiens, UniProt P27037)

C=CC(=O)N1CCC(C(=O)NCC(=O)N2CCN(c3nc(-c4cnc(N)nc4C(F)F)nc(N4CCOCC4)n3)CC2)CC1  remaining binding (binding; competition with immobilised ligand; 1 µM): 86%
O=C(c1ccc(Nc2ncc(Cl)c(-c3ccc(Cl)s3)n2)cc1)N1CCC(N2CCCC2)CC1  remaining binding (binding; competition with immobilised ligand; 1 µM): 71%
O=C(Nc1cccnn1)N1CCC(=Cc2cccc(Oc3ccc(C(F)(F)F)cn3)c2)CC1  remaining binding (cell-free assay; competition with immobilised ligand; 1 µM): 100%
CCN1CCN(Cc2ccc(C(=O)Nc3ccc(C)c(Oc4ccc5c(c4)CC(=O)N5)c3)cc2C(F)(F)F)CC1  remaining binding (binding; competition with immobilised ligand; 1 µM): 100%
CCOC(=O)c1cc2cc(-c3cc(C(=O)NCc4ccc(C(=O)O)cc4)nn3C)ccc2[nH]1  remaining binding (cell-free assay; competition with immobilised ligand; 0.1 µM): 59%
Nc1ncc2c(n1)-c1c([nH]c3ccc(C#CC4CC4)cc13)CCCC2  remaining binding (binding; competition with immobilised ligand; 1 µM): 91%
COc1cnc(Nc2cccc(S(N)(=O)=O)c2)nc1N1CCN(c2ccccc2)CC1  remaining binding (binding; competition with immobilised ligand; 1 µM): 97%
CN([C@@H]1CCc2c(CC(=O)O)c3ccccc3n2C1)S(=O)(=O)c1ccc(F)cc1  remaining binding (cell-free assay; competition with immobilised ligand; 1 µM): 100%
FC(F)(F)Oc1cccc(-c2cnc3ccc(-c4ccncc4)nn23)c1  remaining binding (cell-free assay; competition with immobilised ligand; 5 µM): 77%
O=C(NCC1CCOCC1)c1n[nH]cc1NC(=O)c1c(F)cccc1F  remaining binding (binding; competition with immobilised ligand; 1 µM): 85%
F[C@@H]1CCN(c2nccc(-c3cnn4ncccc34)n2)C1  remaining binding (binding; 1 µM): 100%
C[C@H](c1ccnc(Nc2nc3ccc(-c4cc(N(C)C)ncn4)cc3[nH]2)c1)N1CCN(C(=O)CC(F)(F)F)CC1  remaining binding (cell-free assay; competition with immobilised ligand; 0.1 µM): 100%
Cc1cnn2ncc(-c3ccnc(N(C)C)n3)c2c1  remaining binding (binding; 1 µM): 74%
O=c1nc(-c2ccccn2)sc2ccccc12  remaining binding (cell-free assay; competition with immobilised ligand; 1 µM): 91%
CN(C)c1nccc(-c2cnc3ncccn23)n1  remaining binding (binding; 1 µM): 100%
O=C(NCCCN1CCOCC1)c1ccc(Nc2ncc(Cl)c(-c3ccc(Cl)s3)n2)cc1  remaining binding (binding; competition with immobilised ligand; 1 µM): 90%
C[C@H]1CCN(c2nccc(-c3cnn4ncccc34)n2)C1  remaining binding (binding; 1 µM): 96%
CC1=C(C#N)C(c2ccc3c(c2)c(NC(=O)c2ccccc2C)nn3C)C(C#N)=C(C)N1  remaining binding (cell-free assay; competition with immobilised ligand; 1 µM): 97%
CN(CCCC(F)(F)F)c1nccc(-c2cnn3ncccc23)n1  remaining binding (binding; 1 µM): 100%
O=C(c1ccc(Nc2ncc(Cl)c(-c3cc4ccccc4s3)n2)cc1)N1CCC(N2CCCC2)CC1  remaining binding (binding; competition with immobilised ligand; 1 µM): 64%
N[C@@H]1CCN(c2nccc(-c3cnn4ncccc34)n2)C1  remaining binding (binding; 1 µM): 100%
c1cncc(-c2cccc(Nc3nccc(NC4CCCCC4)n3)c2)c1  remaining binding (binding; competition with immobilised ligand; 10 µM): 70%
